Data on 96 compounds can be found in ChEMBL document CHEMBL4513216, “Probing the Open Global Health Chemical Diversity Library for Multistage-Active Starting Points for Next-Generation Antimalarials” (ACS Infect Dis, 2020).

The data set in a line: Toxicity liver stage against HepG2, at 10uM. The settings on record: human, HepG2-A16-CD81EGFP cells; read-out: INHIBITION
It is filed as cell-based. Also on record: test concentration 10 uM, cell line HepG2-A16-CD81EGFP. The method in brief: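 Uninfected HepG2-A16-CD81EGFP cells, 3 × 10^3 per well, 1536-well, plated on prespotted compound at 10 μM final, parasite-free screening media added to match infected plates; puromycin 10 μM positive, DMSO 0.5% negative; run in parallel with 48 h PbLuc assay at 37 °C, 5% CO2; viability by CellTiter-Glo luminescence, normalized to controls.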
Regarding `O=C(CCC(=O)Nc1nnc(C2CCCCC2)s1)NCC1CCCO1` (stereo unspecified), the cytotoxicity at 10 µM is -7.7%.
With `O[C@@H]1C[C@@H](c2nc(Cc3ccccc3)no2)N(Cc2ccc(F)cc2)C1` the figure was 0.296%; with `Cc1ccc(CNC2(Cc3cc(-c4cccc(O)c4)on3)COC2)o1`, -0.873%.
On to `O[C@@H]1C[C@@H](c2nc(-c3ccc(F)cc3)no2)N(C2CCOCC2)C1`, for which the cytotoxicity at 10 µM is 4.51%.
Turning to `CN1Cc2ccccc2N(CC(O)C(F)(F)F)CCC1=O` (stereo unspecified), the cytotoxicity at 10 µM amounted to 0.905%.
With `Cn1ccc2ccc(C(=O)N3CC[C@@]4(O)CCCC[C@H]4C3)cc21` the figure was -46.6%; with `Cn1cc(C2SCC(=O)Nc3c2cnn3C(C)(C)C)cn1` (stereo unspecified), -6.24%.
With `COC[C@]12COC[C@H]1CN(C(=O)c1ccc(F)cc1C)C2` the figure was -135%.
Turning to `CCn1cc2c(n1)CN(S(=O)(=O)c1ccc(C)cc1)CC2COC` (stereo unspecified), the cytotoxicity at 10 µM was 5.77%.
With `N#Cc1cccc(N2CCCC3(CN(C(=O)[C@H]4CCCO4)CCO3)C2)c1` (stereo partly specified) the figure was 3.53%; with `Cc1nc(CO[C@@H]2CN(Cc3ccco3)[C@@H]3COC[C@@H]32)cs1`, 5.66%.
With `Cc1cccc(CN2CCc3ncnc(Oc4cccnc4)c3CC2)n1` the figure was -139%.
With `Cc1nc([C@H]2C[C@@H]3CCN(C(=O)c4ccnnc4)C[C@H]3O2)sc1C` the figure was 1.01%; with `O=C(Cc1ccccn1)N1CCn2cc(Cn3cncn3)nc2C1`, -129%; with `CN1CCCN(Cn2nc(-c3ccccc3F)ccc2=O)CC1`, 9.77%.
In the case of `CCOC(=O)CSc1ccc(-c2nc(C)no2)cn1`, the cytotoxicity at 10 µM is -15.2%.
With `Cc1noc(C2CCN(c3oc(C)nc3C#N)CC2)n1` the figure was -6.32%.
With `CCOC1Sc2nnc(C)n2N=C1c1ccc(Br)cc1` (stereo unspecified) the figure was -2.92%; with `CCOCc1cccc(S(=O)(=O)Nc2ccn(CC)n2)c1`, 4.84%; with `CN(C)C(=O)c1cn[nH]c1C1CCCN1Cc1c[nH]cn1` (stereo unspecified), -3.3%.
With `O=C(c1cnco1)N1CCC(Cc2ccc3ncccc3c2)CC1` the figure was 7.22%; with `Cc1cc(-c2cc(N)c(=O)n(CC(=O)NC3CCCC3)n2)c(C)o1`, 4.39%.
As for `CC1(C(=O)N2CCN(c3ncccn3)CC2)CNCCO1` (stereo unspecified), the cytotoxicity at 10 µM was -0.79%.
With `CC(=O)OCc1ccc(CN2CCCCCC2c2cc(C)no2)o1` (stereo unspecified) the figure was -13.1%.
With `O=C(C1CCCC1)N1CCCC(c2nc(O)cc(-c3ccncc3)n2)C1` (stereo unspecified) the figure was -16.9%.
With `Cc1ccc(Br)cc1NC(=O)NC1CCC2(C1)OCCO2` (stereo unspecified) the figure was 15.6%; with `CCNC(=O)CN(CC)S(=O)(=O)c1c(Br)cc2[nH]c(=O)oc2c1Cl`, 9.69%.
Regarding `CC(C)(C)OC(=O)N[C@H]1CCN(C(=O)c2cc(Cl)c[nH]2)C1`, the cytotoxicity at 10 µM was -2.84%.
With `CC(C)(C)OC(=O)NCCC(=O)NCC(O)c1cccc(F)c1` (stereo unspecified) the figure was -2.48%; with `CC(NC(=O)N1CCC1)c1ccc(S(C)(=O)=O)cc1` (stereo unspecified), -4.22%.
Take `Cc1ncc2c(n1)CN(Cc1cn3ccsc3n1)CC2`: the cytotoxicity at 10 µM was -9.06%.
Consider `O=C(O)c1csc(S(=O)(=O)Nc2c(F)cccc2-n2cccn2)c1`, for which the cytotoxicity at 10 µM is -7.32%.
With `O=C(c1ccoc1)N1CCN(Cc2ccccc2F)CC1` the figure was -13.2%.
With `Cc1cccc(-c2noc(CN3CCc4c(ncn4C4CC4)C3)n2)c1` the figure was 4.95%; with `CN(Cc1nccn1C)S(=O)(=O)Cc1cccc(C#N)c1`, 4.16%.
Take `CN(C)S(=O)(=O)N1CCN(C(=O)c2cc(-c3ccccc3)[nH]n2)CC1`: the cytotoxicity at 10 µM is -0.665%.
With `CCN1CCN(S(=O)(=O)c2cn(C(C)C)cn2)c2ccccc21` the figure was -4.3%.
With `Cc1nccn1CCCNc1ncccc1C#N` the figure was -9.09%; with `CN(Cc1cnn(C)c1)C(=O)c1ccc(Cl)c(N2CCNC2=O)c1`, -10.8%; with `Cc1ccc(C(NCC(=O)N2CCNC(=O)C2)C(F)(F)F)cc1` (stereo unspecified), -8.3%.
With `COc1ccc(NC(C)c2nnnn2-c2ccccc2)cn1` (stereo unspecified) the figure was 3.99%.
Regarding `COCCOCCNc1cncc(Br)c1`, the cytotoxicity at 10 µM is -1.33%.
With `O=C(NC1(c2cccc(F)c2)CCOCC1)c1ccoc1` the figure was -9.41%; with `CC1CCCN(CCNC(=O)c2cncnc2C(C)C)C1` (stereo unspecified), -10.6%.
With `COc1ccc(CNC(=O)NCC2CCOC2)c(C(F)(F)F)c1` (stereo unspecified) the figure was -8.28%; with `CS(=O)(=O)NCc1nnc2n1CCN(Cc1nccs1)C2`, -75.7%; with `Cc1ccc(N2CCC3(CCCN(C(=O)c4cnccn4)C3)C2)nn1` (stereo unspecified), 1.14%.
With `FC(F)(F)c1ccc(-c2cc(NC3CCNCC3)nc3[nH]ccc23)nc1` the figure was -0.608%; with `Cn1cc(C(=O)N2CCC(c3nccn3Cc3ccncc3)CC2)cn1`, -0.658%; with `CC(C)CCN1CC2(CCN(C3CCCOC3)CC2)OC1=O` (stereo unspecified), 6.31%.
As to `C=C(C)COc1ccccc1C(=O)N1CCC2(CC1)CN(C)CCN2C`, the cytotoxicity at 10 µM is -50.2%.
With `Cc1cc(C(=O)N2CCC3(CCNCC3)CC2)c2cccc(C)c2n1` the figure was -15.6%.
For `CC(C)NC(=O)N1CCC(c2nccn2C(C)C)CC1`, the cytotoxicity at 10 µM is -6.77%.
With `Cc1cnccc1CN1CCN(C)C2(CCC(=O)N(CC3CC3)CC2)C1` (stereo unspecified) the figure was -3.51%.
In the case of `COCCOC1CCN(C(C(=O)O)c2ccc(OC)c(F)c2)CC1` (stereo unspecified), the cytotoxicity at 10 µM was 7.42%.
With `Cc1nc2c(c(NCCc3nc(C)c(Cl)s3)n1)CCNCC2` the figure was -9.28%; with `CCc1cc(NCC(O)CN2CCCC2)ncn1` (stereo unspecified), 6.09%.
With `COCC[C@]1(O)CCN(Cc2ccccn2)C[C@H]1C` the figure was -7.72%.
With `O=C(c1cc(-n2cccn2)ccc1Cl)N1CCC(N2CCCC2=O)CC1` the figure was -2.08%; with `CCn1ncc(CN2CCCC(C(=O)c3ccc(Cl)cc3)C2)c1C` (stereo unspecified), 0.522%; with `Cc1cc(N2CCC(C(=O)O)(n3ccc(C(C)C)n3)CC2)nc(N)n1`, 0.445%.
`Cc1nc2c(C)cccc2cc1C(=O)N1CCC2(CCCNC2)C1` (stereo unspecified): the cytotoxicity at 10 µM was -10.3%.
With `COc1ccc(NC2(C(=O)N3CCCn4cncc4C3)CCCC2)cc1` the figure was 10.2%.
Turning to `Cc1nc(O)cc(CCNC(=O)c2ccccc2N2CCCC2)n1`, the cytotoxicity at 10 µM stood at 10.4%.
With `CCCn1ccnc1CN1C[C@@H](CN2CCCCC2)[C@@H](CO)C1` the figure was 0.945%.
With `CCCOC1CCCN(C(=O)c2cc(CN(CC)CC)c(CC)o2)C1` (stereo unspecified) the figure was 10.1%.
On to `CN(C)c1nc2c(c(N3CCC(O)CC3)n1)CN(CC1CCNC1)CC2` (stereo unspecified), for which the cytotoxicity at 10 µM was -10.5%.
With `COCC(O)CNC(=O)c1cnc(-c2ccccc2)nc1O` (stereo unspecified) the figure was -10.2%; with `COc1ccc(CN2CCCN(C(=O)C(C)n3ccnc3)CC2)cc1` (stereo unspecified), -14.1%.
Turning to `CC(C)c1nc(C(=O)NCCn2ccnc2)nn1-c1cccc(F)c1`, the cytotoxicity at 10 µM is -7.64%.
With `COC(=O)c1ccc(N2CCN(CCC#N)C(C)C2)cc1` (stereo unspecified) the figure was -11.3%.
With `COc1c(CNCCNC(=O)Cc2ccc(F)cc2)c(C)nn1C` the figure was -3.09%; with `CC(C)CCCNC(=O)Nc1ccc(F)c(C(N)=O)c1`, -2.73%; with `COCCc1noc(CN2CCCCC2Cn2nc(C)cc2C)n1` (stereo unspecified), 0.962%.
With `CC(c1nc(C2CC2)no1)N1CCN(Cc2ccsc2)CC1` (stereo unspecified) the figure was 0.993%.
`CCOc1ccc(Br)cc1C1CCCCN1` (stereo unspecified): the cytotoxicity at 10 µM was 7.16%.
With `NCCc1cc(N2CCOCC2)nc(NC2CC2)n1` the figure was 0.881%; with `Cc1cc(N2CCN(Cc3cn(C)nc3C)CC2)cc(C2CCNC2)n1` (stereo unspecified), 0.39%.
With `OCCN(Cc1ccncc1)CC1(c2ccc(Cl)cc2)CCCC1` the figure was 13.8%; with `CN1CC[C@H]2OCC[C@@H](C(=O)NCc3ccco3)[C@@H]2C1`, -78%; with `Cn1cnc2c1C(COCc1ccccc1)N(Cc1ccccn1)CC2` (stereo unspecified), 9.82%.
With `CS(=O)(=O)N1CCOCC2(CCN(C(=O)c3cccnc3)CC2)C1` the figure was -10.1%.
In the case of `COCC1CC2(CCN(C(=O)c3occc3C)CC2)CN1C(C)C` (stereo unspecified), the cytotoxicity at 10 µM stood at 12%.
With `CNC(=O)[C@H]1C[C@@H]2CCN(CCc3ccccc3)C[C@@H]2O1` the figure was -81.7%; with `CN1CC(=O)N(c2cccc(F)c2)CC12CCN(Cc1cnn(C)c1)C2` (stereo unspecified), -5.87%.
With `CCCN1CCCn2c(nc(CNC(=O)c3ccsc3)cc2=O)C1` the figure was 6.89%; with `c1coc(CN2CCn3c(COCC4CC4)nnc3C2)c1`, 6.28%.
With `CCc1cnc(N2C[C@H]3CN(Cc4csc(C)n4)C(=O)[C@H]3C2)nc1` the figure was 9.43%; with `Cc1nc(CN2CC3(CCN(c4ncccn4)C3)CC2=O)cs1` (stereo unspecified), 5.31%.
`COCCO[C@H]1CCN(C(=O)c2ccno2)[C@H]1Cc1ccncc1`: the cytotoxicity at 10 µM is -78.1%.
With `O=S(=O)(NCC1COCc2c(-c3ccncc3)nnn2C1)C1CC1` (stereo unspecified) the figure was -80.9%.
With `CC(C)N1CCO[C@H]2CN(C(=O)Cc3cccs3)C[C@H]21` the figure was 7.07%.
With `CN(C)CCOCC1CN(Cc2ccoc2)Cc2nnn(C)c21` (stereo unspecified) the figure was -1.53%; with `CNC(=O)CN1CCOCC2(CCCN(Cc3cccnc3)C2)C1` (stereo unspecified), -6.02%; with `O=C1[C@@H]2CC[C@@H](CN(Cc3ccccc3OC(F)F)C2)N1CC1CC1`, -6.17%.
`CCCn1cc(C(=O)NC2CCC(n3cnnc3)CC2)c(C)n1` (stereo unspecified): the cytotoxicity at 10 µM came out at 0.642%.
